Reference: ChEMBL document CHEMBL4825665, “Effective degradation of EGFRL858R+T790M mutant proteins by CRBN-based PROTACs through both proteosome and autophagy/lysosome degradation systems” (Eur J Med Chem, 2021)
The source made the active and inactive calls. No cut-off for these calls is given here.

Assays:
[1] = Antiproliferative activity against human PB1 cells assessed as inhibition of cell growth measured after 72 hrs by CCK-8 assay; type: functional, cell-based; conditions: PB1, 72 h
Procedure, shortened: (§1)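 Cells seeded at 3000 cells/well in 96-well plates and treated with graded compound concentrations one day later for 72 h. CCK-8 was added for 1–4 h and absorbance read at 450 nm. Lung cancer lines were kept in RPMI 1640 with 10% fetal calf serum at 37 °C and 5% CO₂.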

HCC827 = assay: Antiproliferative activity against human HCC827 cells assessed as inhibition of cell growth measured after 72 hrs by CCK-8 assay; type: functional, cell-based; conditions: HCC827, 72 h; procedure, shortened: as §1
A549 = assay: Antiproliferative activity against human A549 cells assessed as inhibition of cell growth measured after 72 hrs by CCK-8 assay; type: functional, cell-based; conditions: A549, 72 h; procedure, shortened: as §1
HEK-293T = assay: Cytotoxicity against human HEK293T cells assessed as inhibition of cell growth measured after 72 hrs by CCK-8 assay; type: cell-based; procedure, shortened: as §1
BJ = assay: Cytotoxicity against human BJ cells assessed as inhibition of cell growth measured after 72 hrs by CCK-8 assay; type: cell-based; procedure, shortened: as §1
[2] = molecular target: T1, Protein cereblon/Epidermal growth factor receptor (Homo sapiens, UniProt P00533+Q96SW2); assay: Protac activity at CRBN/EGFR in human PC-9 cells assessed as induction of EGFR degradation by Western blot assay; type: cell-based
[3] = molecular target: T1, Protein cereblon/Epidermal growth factor receptor; assay: Protac activity at CRBN/EGFR in human PB1 cells assessed as induction of EGFR degradation by Western blot assay; type: cell-based
[4] = molecular target: T1, Protein cereblon/Epidermal growth factor receptor; assay: Protac activity at CRBN/EGFR in human NCI-H1975 cells assessed as induction of EGFR degradation by Western blot assay; type: cell-based
[5] = molecular target: T1, Protein cereblon/Epidermal growth factor receptor; assay: Protac activity at CRBN/EGFR in human A549 cells assessed as induction of EGFR degradation by Western blot assay; type: cell-based
[6] = tested on: Protein cereblon/Epidermal growth factor receptor (Homo sapiens), P00533+Q96SW2 [UNDEFINED MUTATION]; assay: Protac activity at CRBN/EGFR exon 19 deletion mutant in human PC-9 cells assessed as induction of EGFR degradation at >10 nM measured after 48 hrs by Western blot assay; type: cell-based; conditions: dose nM >10, time 48.0 hrs
Procedure, shortened: (§2)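 Cells seeded at 1-3X10^5/well and treated one day later with compounds at the concentrations and times given. Lysed in RIPA buffer with protease inhibitors. 15 µg protein run on 8% SDS-PAGE, transferred to nitrocellulose, probed for EGFR or phospho-EGFR, ECL detection. Lung lines kept in RPMI 1640 with 10% fetal calf serum, 37 °C, 5% CO2. DC50 is an estimated value. Repeated more than 3 times.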

[7] = tested on: Protein cereblon/Epidermal growth factor receptor (Homo sapiens), P00533+Q96SW2 [L858R,T790M]; assay: Protac activity at CRBN/EGFR L858R/T790M mutant in human NCI-H1975 cells assessed as induction of EGFR degradation measured after 48 hrs by Western blot assay; type: cell-based; conditions: dose 30-500 nM; procedure, shortened: as §2
[8] = tested on: Protein cereblon/Epidermal growth factor receptor (Homo sapiens), P00533+Q96SW2 [L858R,T790M]; assay: Protac activity at CRBN/EGFR L858R/T790M mutant in human NCI-H1975 cells assessed as induction of EGFR degradation at 300 nM measured after 8 to 72 hrs by Western blot assay relative to control; type: cell-based; conditions: time 8-72 hrs
[9] = tested on: Protein cereblon/Epidermal growth factor receptor (Homo sapiens), P00533+Q96SW2 [UNDEFINED MUTATION]; assay: Protac activity at CRBN/EGFR exon19 deletion/T790M mutant in human PC-9 cells transfected with BRCA1 assessed as induction of EGFR degradation at 1 to 1000 nM measured after 16 hrs by Western blot assay; type: cell-based; conditions: dose 1-1000 nM; procedure, shortened: as §2
[10] = tested on: Epidermal growth factor receptor (Homo sapiens), P00533 [L858R,T790M]; assay: Inhibition of EGFR L858R/T790M mutant phosphorylation in human NCI-H1975 cells at 1 to 100 nM measured after 16 hrs by Western blot assay; type: cell-based; conditions: dose 1-100 nM; procedure, shortened: as §2
[11] = tested on: Protein cereblon/Epidermal growth factor receptor (Homo sapiens), P00533+Q96SW2 [L858R,T790M]; assay: Protac activity at CRBN/EGFR L858R/T790M mutant in human NCI-H1975 cells assessed as induction of EGFR degradation at 300 nM pretreated for 24 hrs followed by compound washout and subsequent addition of fresh medium by Western blot assay relative to control; type: cell-based
Procedure, shortened: (§3)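 H1975 cells were treated with 300 nM PROTAC for 24 h. Medium was removed, cells were washed 3 times with PBS, and fresh RPMI 1640 with 10% fetal calf serum was added. Cells were harvested at time points up to 72 h after drug removal, and total EGFR was measured by Western blot.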

[12] = tested on: Protein cereblon/Epidermal growth factor receptor (Homo sapiens), P00533+Q96SW2 [L858R,T790M]; assay: Protac activity at CRBN/EGFR L858R/T790M mutant in human NCI-H1975 cells assessed as induction of EGFR degradation at 300 nM incubated for 24 hrs followed by compound washout and measured 72 hrs after drug removal by Western blot assay; type: cell-based; procedure, shortened: as §3
NCI-H1975 [13] = assay: Cell cycle arrest in human NCI-H1975 cells expressing EGFR L858R/T790M mutant assessed as increase of cell population in G0/G1 phase at […] measured after 48 hrs by RNaseA/propidium iodide staining based flow cytometry; type: functional; conditions: dose lower 0.03 nM
Procedure, shortened: (§4)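 H1975 cells (1 × 10⁵/well, 6-well plates) treated one day after seeding at the indicated concentrations for 48 h. Washed in cold PBS, fixed in cold ethanol at −20 °C for over 24 h, then stained with PI/RNase for 30 min at 37 °C in the dark. Phase distribution measured by flow cytometry.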

NCI-H1975 [14] = assay: Cell cycle arrest in human NCI-H1975 cells expressing EGFR L858R/T790M mutant assessed as decrease of cell population in S phase at […] measured after 48 hrs by RNaseA/propidium iodide staining based flow cytometry; type: functional; conditions: dose lower 0.03 nM; procedure, shortened: as §4
NCI-H1975 [15] = assay: Induction of apoptosis in human NCI-H1975 cells expressing EGFR L858R/T790M mutant assessed as decrease in number of viable cells measured after 72 hrs by Annexin-V/FITC staining based flow cytometry method; type: functional, cell-based
Procedure, shortened: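 H1975 cells (8 × 10⁴/well, 12-well plates) treated one day after seeding at graded concentrations for 72 h. Collected, stained with Annexin V-FITC, and apoptosis measured by flow cytometry.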

NCI-H1975 [16] = assay: Antimigratory activity in human NCI-H1975 cells expressing EGFR L858R/T790M mutant at 500 nM measured after 24 hrs by wound healing assay; type: functional, cell-based
Procedure, shortened: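 H1975 cells seeded in 24-well plates, scratched at confluence with a pipette tip 24 h later and washed three times with PBS. Then incubated with degrader at 300 or 500 nM. Six photos per well taken at set time points, and the uncovered wound area quantified.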

[17] = tested on: Protein cereblon/Epidermal growth factor receptor (Homo sapiens), P00533+Q96SW2 [L858R,T790M]; assay: Protac activity at CRBN/EGFR L858R/T790M mutant in human NCI-H1975 cells assessed as induction of EGFR degradation at 0.3 uM pre-incubated for 2 hrs in the presence of MLN4924 and measured after 16 hrs by Western blot assay; type: cell-based; conditions: time 18.0 hrs
[18] = tested on: Protein cereblon/Epidermal growth factor receptor (Homo sapiens), P00533+Q96SW2 [L858R,T790M]; assay: Protac activity at CRBN/EGFR L858R/T790M mutant in human NCI-H1975 cells assessed as increase in ratio of LC3B2 to LC3B1 under serum starvation condition at 0.3 uM measured after 16 hrs by Western blot assay; type: cell-based
Procedure, shortened: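 H1975 cells in RPMI 1640 with 10% serum. Autophagy was read by Western blot as the LC3B II/LC3B I ratio. Serum-free medium and rapamycin served as autophagy-inducing positive controls, and rapamycin was also combined with degrader. Where pretreatment applied, compounds were added for 2 h before a 16 h PROTAC treatment.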

## C=CC(=O)Nc1cc2c(Nc3ccc(F)c(Cl)c3)ncnc2cc1OCCCN1CCN(C(=O)CCCCCNc2cccc3c2C(=O)N(C2CCC(=O)NC2=O)C3=O)CC1 (centres undefined)
[1]
  IC50: 45 nM
HCC827
  IC50: 2.12 nM
A549
  IC50: > 10000 nM
HEK-293T
  IC50: > 10000 nM
BJ
  IC50: > 10000 nM
[2]
  DC50: 100 nM
[3]
  DC50: Not Active
[4]
  DC50: 30 nM
[5]
  DC50: Not Active
[6]
  Activity: Dose-Dependent Effect
[7]
  Activity: Dose-Dependent Effect
[8]
  Activity: 98%
[9]
  Activity: inactive
[10]
  Activity: Active
[11]
  Activity: Active
[12]
  Activity: Active
NCI-H1975 [13]
  Activity: Active
NCI-H1975 [14]
  Activity: Active
NCI-H1975 [15]
  Activity: Dose-Dependent Effect
NCI-H1975 [16]
  Activity: Active
[17]
  Activity: inactive
[18]
  Activity: Active

## C=CC(=O)Nc1cc2c(Nc3ccc(F)c(Cl)c3)ncnc2cc1OCCCN1CCN(C(=O)CCCCCCNc2cccc3c2C(=O)N(C2CCC(=O)NC2=O)C3=O)CC1 (centres undefined)
[1]
  IC50: 89.5 nM
HCC827
  IC50: 1.15 nM
A549
  IC50: > 10000 nM
HEK-293T
  IC50: > 10000 nM
BJ
  IC50: > 10000 nM
[2]
  DC50: 30 nM
[3]
  DC50: Not Active
[4]
  DC50: < 30 nM
[5]
  DC50: Not Active
[6]
  Activity: Dose-Dependent Effect
[7]
  Activity: Dose-Dependent Effect
[8]
  Activity: 98%
[9]
  Activity: inactive
[10]
  Activity: Active
[11]
  Activity: Active
[12]
  Activity: Active
NCI-H1975 [13]
  Activity: Active
NCI-H1975 [14]
  Activity: Active
NCI-H1975 [15]
  Activity: Dose-Dependent Effect
NCI-H1975 [16]
  Activity: Active
[17]
  Activity: inactive
[18]
  Activity: Active
